High-throughput results: PubChem, several laboratories
Only some compounds are listed: those with a hit (about 2.4% of all), similar ones and a draw of the others.
MT1-MMP act inh – MT1-MMP (human) activation inhibition | P50281 | HT1080 RFP-PRO-GFP cells, GFP/RFP ratio fluorescence, overnight; percent of plate control window, DMSO zero | GFP/RFP ratio change, % at 20 µM | hit rate 0.061% among 360,000 | AID 651647;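 active = GFP/RFP ratio change of at least 30% with cell ATP level not reduced by more than half and red fluorescence within 50% of control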
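Assay system: HT1080 RFP-PRO-GFP cells | Dosing: 20 µM single dose, 1% DMSO | Incubation: Cells overnight before dosing, compound overnight, 37 °C, 5% CO2 | Evaluation: GFP/RFP fluorescence ratio | Control set: DMSO-only wells and HT1080 RFP-L50D-GFP cell wells as references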
MIN6 prolif – MIN6 beta-cell proliferation induction | hit rate 0.29% among 330,000 | proliferation, % at 10 µM | MIN6 cells proliferation, ATPlite luminescence, 48 h; cells starved in 0.2% serum; 100% = growth in 10% serum | AID 2380;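 active = compounds whose signal lies at least 3.5 SD above the mean of all wells on their plate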
Myeloid diff MLP – compounds promoting myeloid differentiation; hit rate 1% among 360,000; calls only at 10 µM; ER-HoxA9 myeloid progenitors, lysozyme-GFP differentiation, flow cytometry;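 active = normalized GFP-positive differentiation at or above the plate's own cutoff, the solvent-only control mean plus 3 SD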;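 note: cells exposed to compound for four days before flow analysis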
DAGLB inh – blocks human DAGLB lipase activity | hit rate 0.059% among 340,000 | HEK293T DAGLB membrane lysate, EnzChek fluorogenic substrate | Q8NCG7 | inhibition, % at 5.17 µM; in the data active = inhibition above about 34%
NRP1-CendR mod – alters CendR peptide binding to human NRP-1; O14786; FAM-RPARPAR peptide binding to NRP-1, fluorescence polarization; inhibition, % at 25 µM; hit rate 0.85% among 360,000; AID 602438;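 active = inhibition or corrected inhibition above about 18%, plus a signal ratio from 0.5 to 1.5, limit read from the data, passing the limit was not always enough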
Target sequence (O14786 whole entry, looked up): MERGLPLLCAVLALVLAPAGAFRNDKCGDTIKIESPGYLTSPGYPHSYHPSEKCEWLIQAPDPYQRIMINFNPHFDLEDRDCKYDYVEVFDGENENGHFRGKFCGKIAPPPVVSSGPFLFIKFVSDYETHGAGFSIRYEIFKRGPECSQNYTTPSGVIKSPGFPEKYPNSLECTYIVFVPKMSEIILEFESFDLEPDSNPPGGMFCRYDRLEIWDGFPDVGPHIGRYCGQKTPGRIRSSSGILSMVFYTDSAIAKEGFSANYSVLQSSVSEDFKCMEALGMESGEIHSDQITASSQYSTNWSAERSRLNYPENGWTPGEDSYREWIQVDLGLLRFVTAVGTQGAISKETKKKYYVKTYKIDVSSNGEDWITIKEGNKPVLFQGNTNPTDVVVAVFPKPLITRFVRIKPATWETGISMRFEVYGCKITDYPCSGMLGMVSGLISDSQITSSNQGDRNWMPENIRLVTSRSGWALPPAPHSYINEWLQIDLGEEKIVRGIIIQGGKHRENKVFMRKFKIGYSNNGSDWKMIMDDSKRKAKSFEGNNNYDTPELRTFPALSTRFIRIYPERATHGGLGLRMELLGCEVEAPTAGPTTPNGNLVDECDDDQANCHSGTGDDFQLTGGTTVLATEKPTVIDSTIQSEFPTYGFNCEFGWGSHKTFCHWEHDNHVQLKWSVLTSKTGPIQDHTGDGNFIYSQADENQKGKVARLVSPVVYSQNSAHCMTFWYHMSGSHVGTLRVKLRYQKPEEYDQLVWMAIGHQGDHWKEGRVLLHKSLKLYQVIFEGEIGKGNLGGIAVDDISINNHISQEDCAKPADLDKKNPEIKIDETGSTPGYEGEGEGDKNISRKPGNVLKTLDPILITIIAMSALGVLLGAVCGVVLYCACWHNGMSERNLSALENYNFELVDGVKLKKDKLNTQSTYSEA
SENP1 inh – inhibitors of human SENP1 SUMO protease catalytic domain; AID 624204; hit rate 0.21% among 360,000; recombinant SENP1 catalytic domain, CyPet-SUMO1-YPet FRET cleavage; inhibition, % at 10 µM;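 active = inhibition at least 30% at 10 µM, raw YFP signal under a set limit, fluorescence ratio 0.5 to 1.5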
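Material – human SENP1 catalytic domain · Input – SENP1 enzyme, 20 pM final · Compound dosing – single concentration of 10 µM compound, 0.5% DMSO final · Timing – enzyme reaction for 50 min at room temperature, dark · Measured by – FRET fluorescence in CFP and YFP emission channels · Control set – no-enzyme wells low, DMSO-plus-enzyme wells high control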
Of the large screens only hits and unclear results are named; the others gave an inactive call.

CCN1C(=O)/C(=C/C=C2/Sc3ccc4ccccc4c3N2CCO)SC1=S	Myeloid diff MLP active
COc1cc([N+](=O)[O-])cc(/C=N/NC(=O)c2cc(-c3ccccc3)nc3ccccc23)c1O	none (no result: MT1-MMP act inh)
O=[N+]([O-])c1cc(/C=N/N/C(=N/c2ccccn2)c2ccccn2)ccc1O	SENP1 inh 33.6
CC1(C(=O)Nc2ccc3[nH]ncc3c2)CCN1C(=O)C/C=C/c1ccccc1 (stereo unspecified)	Myeloid diff MLP active (no result: MIN6 prolif, DAGLB inh)
COc1cccc(OCc2cc(C(=O)NC3CCOCC3)no2)c1	Myeloid diff MLP active
CC(C)(C)c1nc(SCC(=O)NCc2ccco2)c2ccccc2n1	NRP1-CendR mod 26
CN1N=C(/C=C/c2ccccc2)CCC1=O	none
CCOC(=O)[C@H]1[C@H]2COc3cc(OC)ccc3[C@@H]2N2C(=O)c3ccc(C)cc3NC(=O)[C@@]12C	none
COc1ccc(OCc2cc(C(=O)NC3CCOCC3)no2)c2ccccc12	none
COc1cc([N+](=O)[O-])cc(/C=N/NC(=O)c2cc(C)nc3ccccc23)c1O	SENP1 inh 40
CC(=O)Nc1cccc(NC(=O)c2cccc(-c3ccc(O)cc3)c2)c1	none
Cn1c(=O)c2c(nc(Cl)n2CC(=O)N2CCCCC2)n(C)c1=O	none
CCOC(=O)c1c(-c2ccccc2)csc1NC(=O)/C(C#N)=C\c1ccc(O)c(OC)c1	Myeloid diff MLP active (no result: MIN6 prolif)
O=C(CCS(=O)(=O)c1ccccc1)Nc1nc(-c2ccc(F)cc2)cs1	Myeloid diff MLP active
COc1cccc(C=Nc2ccc(N3CCOCC3)cc2)c1O	none
C(=Cc1c[nH]c2ccccc12)c1ccc2ccccc2n1	Myeloid diff MLP active (no result: MIN6 prolif)
CC1CCc2nn(CC(=O)N3CCc4ccccc43)cc2C1 (stereo unspecified)	none
Cc1ccc(C(=O)N/C(=C\c2cccs2)C(=O)NCCCN2CCOCC2)cc1	none
CCOC(=O)C(NC(C)=O)C(=O)Nc1ccc(C(C)C)cc1 (stereo unspecified)	NRP1-CendR mod 26
COc1ccc(NC(=O)c2cccc(-c3ccc(O)cc3)c2)cn1	NRP1-CendR mod 41
COc1ccccc1C(=O)C1CCCN(C(=O)c2ccccn2)C1 (stereo unspecified)	none
Cc1ccccc1NS(=O)(=O)c1ccc2oc(=O)ccc2c1	none
O=C(NNS(=O)(=O)c1ccccc1)Nc1ccc(F)cc1	none
Cc1ccc(NC(=O)/C(C#N)=C/c2cn(CC(=O)NCc3ccco3)c3ccccc23)cc1C	none
Cc1cc(Cl)c(S(N)(=O)=O)cc1OCC(N)=O	none
Cc1sc2ncnc(N3CCC(C(=O)Nc4ccc(Br)cc4Br)CC3)c2c1C	none
CCOC(=O)C1CCN(C(=O)C2(NC(=O)NC3CCCCC3)CCCCC2)CC1	none
O=C(Nc1ccc(Oc2ccccc2)nc1)C1CCN(Cc2cccc(F)c2)CC1	NRP1-CendR mod 27
O=C1C2=C(NC(=S)NC2c2ccc(Cl)cc2)NC(c2ccc(Cl)cc2)N1c1ccc(Cl)cc1 (stereo unspecified)	Myeloid diff MLP active
Cc1ccc(Cl)cc1C1=CC(=O)C[C@H](c2ccc(F)cc2)C1	NRP1-CendR mod 27
COc1ccc(C)cc1S(=O)(=O)N(CC(=O)N1CCOCC1)Cc1ccccc1	none
Cc1cc(/C=C2\SC(=S)NC2=O)c(C)n1C	Myeloid diff MLP active
CN1CCN(c2cc(N3CCN(C(=O)c4ccco4)CC3)c3c4c(onc24)-c2ccccc2C3=O)CC1	SENP1 inh 49
CCCn1nc2cc(C(=O)NCc3ccc(OC(F)(F)F)cc3)ccc2c1OCC	NRP1-CendR mod 18.8
COc1ccc(C(=O)Cc2ccc3c(c2)OCO3)c(O)c1	none
CCCCN(C(=O)CCC(=O)Nc1cc(C)on1)C(C(=O)NC(C)(C)C)c1ccccc1Cl (stereo unspecified)	none
C(=Nc1ccc(Nc2ccccc2)cc1)c1ccc2ccccc2c1	MT1-MMP act inh 44 (no result: MIN6 prolif)
NNC(=O)c1oc2nc(-c3ccco3)cc(-c3ccco3)c2c1N	none (no result: DAGLB inh)
Cc1ccc(-n2nnnc2-c2cnc3cc4c(cc3c2C)OCO4)cc1	none
Cn1c(O)c(N=Nc2nc(-c3ccccc3)cs2)c2ccccc21	SENP1 inh 45.9
COc1ccc(/C=N/NC(=O)c2nn(-c3ccccc3)c(=O)c3c(N)scc23)cc1	none
C(=C\c1ccccc1)/CN1CCN(C(c2cccs2)c2nnnn2-c2ccc3c(c2)OCCO3)CC1 (stereo unspecified)	none (no result: MIN6 prolif, DAGLB inh)
Cc1cn(C2CC(O)C(O)C(CO)O2)c(=O)[nH]c1=O (stereo unspecified)	none (no result: MIN6 prolif, DAGLB inh)
Cc1ccccc1/C=N/NC(=O)c1ccc(-n2cnnn2)cc1	none
Cc1cc(N2CCCC2)ccc1NC(=O)COc1ccccc1	Myeloid diff MLP active
Cc1ccc(NS(=O)(=O)c2cc(-c3n[nH]c(=O)c4ccccc34)ccc2C)cc1	Myeloid diff MLP active
NNc1ccc([N+](=O)[O-])c2[nH][nH]c(=O)c12	NRP1-CendR mod 29 (no result: MIN6 prolif)
Cc1ccccc1Nc1nc(N)nc(COC(=O)c2ccc3c(c2)OCCO3)n1	none (no result: MIN6 prolif)
CC1(c2nnc(-c3ccc(F)cc3)o2)CC(c2ccc(F)cc2)=NO1 (stereo unspecified)	NRP1-CendR mod 24
COc1cc(OC)c2c(-c3cccc(-c4cccc(C)c4)c3)cc(=O)oc2c1	Myeloid diff MLP active (no result: MIN6 prolif)
COc1cccc(N2CCN(C(=O)c3nc4nc(C)cc(C)n4n3)CC2)c1	none
CCn1nc(NC(=O)Cc2ccc(OC)cc2)c2cc3cc(C)ccc3nc21	none
CCOC(=O)[C@H]1[C@H]2COc3ccc(OC)cc3[C@@H]2N2C(=O)CN(Cc3ccco3)C(=O)[C@@]12C	NRP1-CendR mod 22
O=C(/C=C/CCc1ccc2c(c1)OCO2)N1CCCCC1	NRP1-CendR mod 23
O=C(Nc1ccccc1C(=O)Nc1ccncc1)c1cccc([N+](=O)[O-])c1	none
COc1ccccc1C(=O)NCCC(=O)NC1CCCCCC1	none
COc1ccc(C2/C=C\CN(C(=O)C3CCCC3)CC(=O)N2Cc2ccc(F)cc2)cc1 (stereo unspecified)	none
CCOc1ccc(N/C=C/C(=O)c2ccc(OC)cc2)c([N+](=O)[O-])c1	SENP1 inh 37
CCCCC1CCC(C(=O)NC2CCS(=O)(=O)C2)CC1 (stereo unspecified)	NRP1-CendR mod 38
O=C(O)C1CCN(C(=O)COc2ccc3c(c2)oc(=O)c2ccccc23)CC1	none
OC(CN1CCN(c2ccccc2)CC1)Cn1c2ccccc2c2ccccc21 (stereo unspecified)	NRP1-CendR mod 25
